Laboratory results: ChEMBL document CHEMBL4689842, “EUbOPEN Chemogenomics Library wave 1” (2021)
Values joined by “and” are separate entries in the source; they are usually repeats but may differ in a detail not shown here. Equal entries are not always repeated.

Test system: Fibroblast
Test: Multiplex assay against human fibroblast
Format: toxicity, cell-based
Summary of the method: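 Four dyes were applied at seeding to live cells: Hoechst33342, BioTracker Green Microtubule Cytoskeleton Dye, MitoTracker Red and Annexin V Alexa Fluor 680. Imaging after compound addition used a CQ1 microscope at 37°C and 5% CO2. CellPathfinder machine-learning gating then sorted cells into Hoechst high-intensity objects or normal cells, normal cells into healthy, pyknosed or fragmented nuclei, and pyknosed cells into mitotic or apoptotic, with tubulin, mitochondrial-mass and membrane-permeability phenotypes given as per cents of healthy-nucleus cells.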

[1] = 12 h, 1 µM, compound concentration 1 uM, replicate 1
[2] = 12 h, 1 µM, compound concentration 1 uM, replicate 2
[3] = 12 h, 10 µM, compound concentration 10 uM, replicate 1
[4] = 12 h, 10 µM, compound concentration 10 uM, replicate 2
[5] = 24 h, 1 µM, compound concentration 1 uM, replicate 1
[6] = 24 h, 1 µM, compound concentration 1 uM, replicate 2
[7] = 24 h, 10 µM, compound concentration 10 uM, replicate 1
[8] = 24 h, 10 µM, compound concentration 10 uM, replicate 2

In the case of `CC[C@@]1(O)C(=O)OCc2c1cc1n(c2=O)Cc2cc3ccccc3nc2-1` [CAMPTOTHECIN], the “Population Apoptotic (%)” value [1] is reported as 68% and 80%, the “Population Fragmented Nuclei (%)” value [1] is reported as 42% and 41% and 43% and the “Population Healthy Nuclei (%)” value [1] is reported as 49% and 43% and 37%. The “Population Membrane Permeable-Phenotype (%)” value [1] was 10% and 7% and 5%, the “Population Mitochondria Different-Phenotype (%)” value [1] was 3% and 9% and 7% and the “Population Mitotic Cells (%)” value [1] was 31% and 20% and 19%. For the same molecule, the “Population Normal (%)” value [1] was 84% and 52% and 47%, the “Population Pyknosed Nuclei (%)” value [1] was 8% and 15% and 19% and the “Total Cell Count” value [1] was 256 and 440 and 382. The “Population Fragmented Nuclei (%)” value [2] was 64% and 80%, the “Population Healthy Nuclei (%)” value [2] was 32% and 19% and 34% and the “Population Hoechst High Intensity Objects (%)” value [2] was 37% and 59% and 67%. For the same molecule, the “Population Membrane Permeable-Phenotype (%)” value [2] was 15% and 16% and 6%, the “Population Mitochondria Different-Phenotype (%)” value [2] was 10% and 12% and 30% and the “Population Normal (%)” value [2] was 62% and 40% and 32%. The “Population Pyknosed Nuclei (%)” value [2] was 3% and 0% and 1%, the “Population Tubulin-Different-Phenotype (%)” value [2] was 21% and 28% and 24% and the “Population Apoptotic (%)” value [3] was 87%. The “Population Fragmented Nuclei (%)” value [3] was 34%, the “Population Healthy Nuclei (%)” value [3] was 43% and the “Population Hoechst High Intensity Objects (%)” value [3] was 27%. The “Population Membrane Permeable-Phenotype (%)” value [3] was 3%, the “Population Mitochondria Different-Phenotype (%)” value [3] was 11% and the “Population Mitotic Cells (%)” value [3] was 12%. For the same molecule, the “Population Normal (%)” value [3] was 72%, the “Population Pyknosed Nuclei (%)” value [3] was 21% and the “Population Tubulin-Different-Phenotype (%)” value [3] was 9%. For the same molecule, the “Total Cell Count” value [3] was 198, the “Population Apoptotic (%)” value [4] was 50% and the “Population Fragmented Nuclei (%)” value [4] was 65%. For the same molecule, the “Population Healthy Nuclei (%)” value [4] was 30%, the “Population Hoechst High Intensity Objects (%)” value [4] was 41% and the “Population Membrane Permeable-Phenotype (%)” value [4] was 7%. For the same molecule, the “Population Mitochondria Different-Phenotype (%)” value [4] was 7%, the “Population Mitotic Cells (%)” value [4] was 50% and the “Population Normal (%)” value [4] was 58%. For the same molecule, the “Population Pyknosed Nuclei (%)” value [4] was 4%, the “Population Tubulin-Different-Phenotype (%)” value [4] was 7% and the “Total Cell Count” value [4] was 74. For the same molecule, the “Population Apoptotic (%)” value [5] was 78% and 72% and 90%, the “Population Fragmented Nuclei (%)” value [5] was 39% and 40% and 34% and the “Population Healthy Nuclei (%)” value [5] was 48% and 43% and 55%. The “Population Membrane Permeable-Phenotype (%)” value [5] was 10% and 4% and 6%, the “Population Mitochondria Different-Phenotype (%)” value [5] was 7% and 15% and 8% and the “Population Mitotic Cells (%)” value [5] was 21% and 27% and 9%. For the same molecule, the “Population Normal (%)” value [5] was 54% and 49% and 89%, the “Population Pyknosed Nuclei (%)” value [5] was 12% and 16% and 10% and the “Population Tubulin-Different-Phenotype (%)” value [5] was 16% and 11% and 12%. For the same molecule, the “Total Cell Count” value [5] was 414 and 405 and 222, the “Population Fragmented Nuclei (%)” value [6] was 57% and 80% and 66% and the “Population Healthy Nuclei (%)” value [6] was 40% and 18% and 32%. The “Population Hoechst High Intensity Objects (%)” value [6] was 44% and 56% and 68%, the “Population Membrane Permeable-Phenotype (%)” value [6] was 15% and 16% and 0% and the “Population Mitochondria Different-Phenotype (%)” value [6] was 25% and 16% and 28%. The “Population Normal (%)” value [6] was 55% and 43% and 31%, the “Population Pyknosed Nuclei (%)” value [6] was 2% and 1% and the “Population Tubulin-Different-Phenotype (%)” value [6] was 20% and 29% and 36%. The “Population Apoptotic (%)” value [7] was 85%, the “Population Fragmented Nuclei (%)” value [7] was 34% and the “Population Healthy Nuclei (%)” value [7] was 45%. The “Population Hoechst High Intensity Objects (%)” value [7] was 28%, the “Population Membrane Permeable-Phenotype (%)” value [7] was 6% and the “Population Mitochondria Different-Phenotype (%)” value [7] was 9%. For the same molecule, the “Population Mitotic Cells (%)” value [7] was 14%, the “Population Normal (%)” value [7] was 71% and the “Population Pyknosed Nuclei (%)” value [7] was 19%. For the same molecule, the “Population Tubulin-Different-Phenotype (%)” value [7] was 7%, the “Total Cell Count” value [7] was 201 and the “Population Apoptotic (%)” value [8] was 100%. For the same molecule, the “Population Fragmented Nuclei (%)” value [8] was 65%, the “Population Healthy Nuclei (%)” value [8] was 31% and the “Population Hoechst High Intensity Objects (%)” value [8] was 42%. For the same molecule, the “Population Membrane Permeable-Phenotype (%)” value [8] was 0%, the “Population Mitochondria Different-Phenotype (%)” value [8] was 0% and the “Population Mitotic Cells (%)” value [8] was 0%. For the same molecule, the “Population Normal (%)” value [8] was 57%, the “Population Pyknosed Nuclei (%)” value [8] was 2% and the “Total Cell Count” value [8] was 77.
